Structures are written as SMILES.

The data set in a line: Toxicity liver stage against HepG2, at 10uM. In kind it is cell-based. More on the design: test concentration 10 uM, cell line HepG2-A16-CD81EGFP. The note with it: human, HepG2-A16-CD81EGFP cells; read-out: INHIBITION
In outline: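 Uninfected HepG2-A16-CD81EGFP cells, 3 × 10^3 per well, 1536-well, plated on prespotted compound at 10 μM final, parasite-free screening media added to match infected plates; puromycin 10 μM positive, DMSO 0.5% negative; run in parallel with 48 h PbLuc assay at 37 °C, 5% CO2; viability by CellTiter-Glo luminescence, normalized to controls.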
On to `Cn1ncc2c1CCCN(C(=O)C1CCC1)C2`, for which the cytotoxicity at 10 µM was -3.15%. With `CN(CC(=O)NCCc1ccccn1)C(=O)c1cccs1` the figure was 2.26%; with `COc1ccc(-c2nnc([C@H]3CCN(CC(C)(C)C)C3)o2)cc1`, -3.43%; with `CC(C)(C)C(=O)CN1Cc2ccccc2NCCC1=O`, -3.19%. As to `CC1CC(=O)c2cc(C(=O)N3CCc4ccccc4C3)c(=O)[nH]c2C1` (configuration not stated), the cytotoxicity at 10 µM was -4.65%. With `CCS(=O)(=O)N1CCC(c2nnc(C3CC3)o2)CC1`, the cytotoxicity at 10 µM was -10.7%. As to `CS(=O)(=O)N1CCCC12CCCN(C(=O)c1ccncc1)C2` (configuration not stated), the cytotoxicity at 10 µM was -159%.

On to `COc1ccccc1NC(=O)CSC1CCc2ccccc2NC1=O` (configuration not stated), for which the cytotoxicity at 10 µM came to 20%. Take `CCOc1cccc(CNc2ccccc2C(=O)OC)c1O`: the cytotoxicity at 10 µM is 6.69%. For `CC(C)c1nnc2ccc(N3CCC(C(N)=O)CC3)nn12`, the cytotoxicity at 10 µM is 8.63%. The same measure for `Fc1cccc(Cl)c1CNCc1ccccn1`: -2.25%; for `CCn1cc(NC(=O)C(C)n2ncc(Cl)c2C)c(C(=O)NCC(C)C)n1` (configuration not stated): 0.557%; for `CC(C)NC(=O)COc1ccc(-c2nc(C(C)C)no2)cc1`: 5.67%. The same measure for `COc1cccc(OCCNS(=O)(=O)Cc2ccccc2)c1`: -15.7%; for `C=CNC(=O)c1nnc2ccc(N3CCOCC3)cc2n1`: 8.85%. For the compound `CNC(=O)C1(C)CN(S(=O)(=O)c2cccc(OC)c2)CCO1` (configuration not stated), the cytotoxicity at 10 µM was -1.43%.

On to `CN(C)C(=O)c1cncnc1-c1ccc(CNC(=O)C2CC2)cc1`, for which the cytotoxicity at 10 µM was found to be 2.33%. For `Cc1onc(-c2ccncc2)c1C(=O)NC1CCCOC1` (configuration not stated), the cytotoxicity at 10 µM was determined as 4.51%. The same measure for `Cc1c(C(=O)N2CCC(C(=O)c3nc4ccccc4s3)CC2)cnn1C`: 6.32%; for `CN1CCC(c2nnc3n2CCN(S(=O)(=O)c2ccccc2Cl)C3)CC1`: 2.58%. With `COc1ccc(CC(=O)N2CCN(Cc3ccco3)C[C@H]2C)cc1OC`, the cytotoxicity at 10 µM was found to be 1.02%. The same measure for `Cc1cc2c(c(=O)n1CCC(=O)O)C=CC(C)(C)O2`: 10.8%. Regarding `CC(Cn1cc(Cl)cn1)C(=O)Nc1ccc(CN2CCCCCC2)cc1` (configuration not stated), the cytotoxicity at 10 µM stood at 8.66%. `Cc1nc(C2CCN2c2ncccn2)cc(N(C)C)n1` (configuration not stated): the cytotoxicity at 10 µM is -4.8%.

Take `O=C(O)c1ccc(=O)n(CC(c2ccc(Cl)cc2)N2CCCCCC2)c1` (configuration not stated): the cytotoxicity at 10 µM is 1.12%. In the case of `Cc1cc(C(F)(F)F)n2nc(C3CCN(S(=O)(=O)N(C)C)CC3)cc2n1`, the cytotoxicity at 10 µM was -2.88%. Turning to `Oc1cc(C2CCCCN2Cc2ccsc2)nc(-c2ccncc2)n1` (configuration not stated), the cytotoxicity at 10 µM is 9.89%. On to `CCc1cc(C(=O)N[C@@H]2CC[C@@H](N3CCOCC3)[C@@H]2O)no1`, for which the cytotoxicity at 10 µM worked out at 37.5%. Turning to `Nc1nccnc1C1CN(C(=O)c2ccc3c(c2)OCO3)CCO1` (configuration not stated), the cytotoxicity at 10 µM is -23.7%. `NC(=O)CN1CCOCC(Cc2ccccc2Cl)C1` (configuration not stated): the cytotoxicity at 10 µM is 3.18%.

Regarding `CCc1nnc(Nc2cccc(C3CCN(C(=O)CO)CC3)n2)s1`, the cytotoxicity at 10 µM was -3.86%.

For `O=c1[nH]c(-c2ccccn2)nc2c1CCN(Cc1cccc(O)c1)C2`, the cytotoxicity at 10 µM was -17.6%.

For the compound `O=C(C1CCCC1)N1CC2(CCNC2)OCc2ccccc21` (configuration not stated), the cytotoxicity at 10 µM worked out at 8.9%.

As to `COc1ccccc1CN1CCCC2(Cc3ccccc3CNC2=O)C1` (configuration not stated), the cytotoxicity at 10 µM worked out at 6.2%. With `COCCN(Cc1ccccn1)C(=O)CC1OCCc2ccccc21` (configuration not stated) the figure was -42.5%.

Regarding `CNC(=O)c1cccc(CCNC2CCSc3ccccc32)c1` (configuration not stated), the cytotoxicity at 10 µM turned out to be 3.42%. Consider `COc1cc(Cl)c(CN2CCC(C(N)=O)C2)cc1Cl` (configuration not stated), for which the cytotoxicity at 10 µM is -2.4%.

Turning to `O=C(NCCc1nncn1C1CC1)C1SCCc2sccc21` (configuration not stated), the cytotoxicity at 10 µM is -1.6%.

Regarding `Cc1cn2c(CN(C)C(=O)c3ncoc3C)c(C)nc2s1`, the cytotoxicity at 10 µM was -3.28%. In the case of `CCOC(C)c1nc(CN2CCC(C3OCCO3)CC2)cs1` (configuration not stated), the cytotoxicity at 10 µM was -1.91%. On to `CN(C)C(=O)CCNC(=O)c1cnc(-c2ccccc2)nc1`, for which the cytotoxicity at 10 µM stood at 4.87%.

In the case of `CC(=O)N1CCN(C(=O)CN2CCN(c3cccc(C)c3)CC2)CC1`, the cytotoxicity at 10 µM was -1.75%. For the compound `N#CCSCCCN1CCN(C(=O)c2cccc(Cl)c2)CC1`, the cytotoxicity at 10 µM is -161%. Turning to `Cc1cc(NC(=O)C(C)Nc2cccc(COCc3ccco3)c2)no1` (configuration not stated), the cytotoxicity at 10 µM was -1.42%. With `CCCc1nn(C2CCN(C(C)C)C2=O)c(=O)o1` (configuration not stated), the cytotoxicity at 10 µM is -3.59%.

For the compound `Cn1c(CCCNc2nccnc2C#N)nc2ccccc21`, the cytotoxicity at 10 µM was -8.98%. For `Cc1ccc(-c2ncc(CNc3cnccc3CO)s2)o1`, the cytotoxicity at 10 µM is -10.9%. `Cc1cc(C)n(CC2CCCCN2CC(=O)Nc2nncs2)n1` (configuration not stated): the cytotoxicity at 10 µM is -4.25%. For `COCCn1ccc(NC(=O)Nc2ccc(C(N)=O)c(F)c2)n1`, the cytotoxicity at 10 µM came out at 2.63%.

`Cc1[nH]c(-c2ccccc2)nc1C(=O)N1CCC(O)(CO)CC1`: the cytotoxicity at 10 µM is 1.1%.

Take `COc1cccc(N2CCN(C(=O)C(O)c3ccccc3Cl)CC2=O)c1` (configuration not stated): the cytotoxicity at 10 µM amounted to 3.25%. For the compound `CCc1cc(N2CCC(NCCc3ccccc3F)CC2)nc(C)n1`, the cytotoxicity at 10 µM was found to be 7.33%. For the compound `O=S1(=O)CCC(n2cc(C3=CCN(CCn4cccc4)CC3)cn2)C1` (configuration not stated), the cytotoxicity at 10 µM was -8.5%. With `CN(Cc1ccccc1CN1CCCC1)C(=O)c1c[nH]c(=O)[nH]1` the figure was -3.99%; with `CCc1nc(CN2CCCN(C(=O)c3cnc(C)cn3)CC2)cs1`, -4.81%; with `CC(C)N1CCN(C(=O)Cc2csc(-c3ccco3)n2)CC1`, -2.93%. In the case of `CN(C)CC(=O)N1CCN(C(=O)c2cccc3[nH]ncc23)CC1`, the cytotoxicity at 10 µM is -11.6%. With `CCn1cc(NC(=O)C2CCN(CC(=O)N3CCOCC3)CC2)cn1` the figure was -3.46%; with `COCc1nc(C(=O)NS(=O)(=O)c2ccc(C)s2)cs1`, -4.61%; with `N#CC1(C(=O)NCCCNc2ccc(C(F)(F)F)cn2)CCCC1`, -6.36%. For `Cc1nnc2n1CCN(Cc1ncc(-c3ccc(Cl)cc3)o1)C2`, the cytotoxicity at 10 µM is -17.7%. As to `Clc1snnc1CN1CCCCC1Cn1cncn1` (configuration not stated), the cytotoxicity at 10 µM was -0.575%. As to `Cc1ccc(-c2nc(CCNC(=O)CCN3CCOC3=O)co2)cc1`, the cytotoxicity at 10 µM was 2.33%.

As to `CC(NC(=O)N1CCC(OCc2ccccc2)CC1)c1nncn1C` (configuration not stated), the cytotoxicity at 10 µM is -1.49%. Turning to `COCc1nc(C(=O)N2CCCC2c2noc(C(C)C)n2)cs1` (configuration not stated), the cytotoxicity at 10 µM is 0.866%.

As for `CCCN1C(=O)CC2(CCCNC2)C1=O` (configuration not stated), the cytotoxicity at 10 µM was 4.1%.

As for `COc1cccc(Cn2c(C3CCNCC3)cc3cccnc32)c1`, the cytotoxicity at 10 µM turned out to be 0.115%. The same measure for `CN(C)C(=O)[C@@H]1CCO[C@@H]2CCN(Cc3ccc4c(c3)OCO4)C[C@@H]21`: -3.76%. Regarding `O=S(=O)(NCC1OCCc2cn(Cc3ccccn3)nc21)C1CC1` (configuration not stated), the cytotoxicity at 10 µM was -143%. `CS(=O)(=O)N1CCC2(CC1)CC(Oc1ccccn1)CO2` (configuration not stated): the cytotoxicity at 10 µM is -150%. With `CO[C@@H]1CN(Cc2scnc2C)[C@@H]2CCCO[C@@H]21`, the cytotoxicity at 10 µM is -6.34%. Consider `Cc1ncsc1CN1CC[C@H]2OCC[C@@]2(C(=O)NC(C)C)C1`, for which the cytotoxicity at 10 µM was determined as 9.38%.

For the origin of these results see ChEMBL document CHEMBL4513216, “Probing the Open Global Health Chemical Diversity Library for Multistage-Active Starting Points for Next-Generation Antimalarials” (ACS Infect Dis, 2020).
